Here are results for 18 molecules from ChEMBL document CHEMBL1250428, “Identification of novel bacterial histidine biosynthesis inhibitors using docking, ensemble rescoring, and whole-cell assays” (Bioorg Med Chem, 2010).

Active and inactive are the calls of the source. The calls are words filed in the database; no cut-off is given here.

Data set [1] has as its system Staphylococcus aureus. Nature of the data set: Antibacterial activity against methicillin-resistant Staphylococcus aureus USA300 assessed as growth inhibition at 10 mg/ml after 16 to 20 hrs. It is filed as functional, organism-based. An outline of the steps: (§1)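 Disc diffusion assay. Sterile filter discs soaked with 10 µl of a 10 mg/ml compound solution were placed on evenly inoculated LB or minimal medium agar, then incubated 16–20 h at 37 °C. Growth inhibition was scored by eye on a graded scale from strong inhibition through weak or partial inhibition to none. DMSO served as the negative control.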

The nature of data set [2]: Cytotoxicity against human CL1 cells expressing hTERT assessed as cell viability at 100 ug/ml after 24 hrs by trypan blue exclusion assay. It is filed as cell-based.
Data set [3] has as its system Pseudomonas aeruginosa. In words: Antibacterial activity against Pseudomonas aeruginosa PAO1 assessed as growth inhibition at 10 mg/ml after 16 to 20 hrs. It is filed as functional, organism-based. An outline of the steps: (§2)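 Disc diffusion: sterile filter discs loaded with 10 µl of a 10 mg/ml compound solution were placed on evenly inoculated LB or minimal medium agar plates and incubated 16–20 h at 37 °C. Growth inhibition around each disc was scored qualitatively (weak, partial, or strong). Controls were 10 µl of 1 mg/ml ampicillin and DMSO.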

Data set [4] concerns Staphylococcus aureus. In words: Antibacterial activity against clinical isolate of Staphylococcus aureus assessed as growth inhibition at 10 mg/ml after 16 to 20 hrs. It is filed as functional, organism-based. The method, boiled down:
as §2

Data set [5] deals with Escherichia coli. In words: Antibacterial activity against Escherichia coli 1655 assessed as growth inhibition at 10 mg/ml after 16 to 20 hrs. Type of data set: functional, organism-based. The method, boiled down:
as §2

The subject of data set [6] is Staphylococcus aureus. In words: Antibacterial activity against methicillin-resistant Staphylococcus aureus Mu50 assessed as growth inhibition at 10 mg/ml after 16 to 20 hrs. It is filed as functional, organism-based. An outline of the steps: as §1
The test system of data set [7] is Escherichia coli. In words: Antibacterial activity against clinical isolate of Escherichia coli assessed as growth inhibition at 10 mg/ml after 16 to 20 hrs. Type of data set: functional, organism-based. The method, boiled down:
as §2

Data set [8] can be described thus: Cytotoxicity against human CL1 cells expressing hTERT assessed as cell viability at 100 ug/ml after 24 hrs by MTT assay. It is filed as cell-based.
Data set [9] relates to Staphylococcus aureus. Nature of the data set: Antibacterial activity against methicillin-resistant Staphylococcus aureus USA300 assessed as growth inhibition at 10 mg/ml after 16 to 20 hrs in presence of 0.2 mM L-histidine. It is filed as functional, organism-based. The method, boiled down:
(§3)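 Histidine complementation disc assay. Discs soaked with 10 µl of a 10 mg/ml compound solution were placed on evenly inoculated minimal medium agar supplemented with 0.2 mM L-histidine, then incubated 16–20 h at 37 °C. Inhibition zones were scored by eye on a graded scale (strong, weak, partial, none).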

The subject of data set [10] is Escherichia coli. Nature of the data set: Antibacterial activity against Escherichia coli 1655 assessed as growth inhibition at 10 mg/ml after 16 to 20 hrs in presence of 0.2 mM L-histidine. Type of data set: functional, organism-based. An outline of the steps:
(§4)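 Histidine complementation: minimal medium agar plates were supplemented with 0.2mM L-histidine and evenly inoculated. Filter discs soaked with 10 µl of 10 mg/ml compound were applied, and plates were incubated 16–20 h at 37 °C. Inhibition was scored qualitatively. Ampicillin (10 µl, 1 mg/ml) and DMSO served as controls.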

Data set [11] deals with Staphylococcus aureus. Nature of the data set: Antibacterial activity against methicillin-resistant Staphylococcus aureus Mu50 assessed as growth inhibition at 10 mg/ml after 16 to 20 hrs in presence of 0.2 mM L-histidine. It is filed as functional, organism-based. The method, boiled down: as §3
The subject of data set [12] is Pseudomonas aeruginosa. Nature of the data set: Antibacterial activity against Pseudomonas aeruginosa PAO1 assessed as growth inhibition at 10 mg/ml after 16 to 20 hrs in presence of 0.2 mM L-histidine. Type of data set: functional, organism-based. An outline of the steps:
as §4

The subject of data set [13] is Escherichia coli. In words: Antibacterial activity against clinical isolate of Escherichia coli assessed as growth inhibition at 1 mg/ml after 16 to 20 hrs. It is filed as functional, organism-based.
In data set [14] the test system is Staphylococcus aureus. In words: Antibacterial activity against clinical isolate of Staphylococcus aureus assessed as growth inhibition at 1 mg/ml after 16 to 20 hrs. It is filed as functional, organism-based.
For data set [15], the system named is Pseudomonas aeruginosa. In words: Antibacterial activity against Pseudomonas aeruginosa PAO1 assessed as growth inhibition at 1 mg/ml after 16 to 20 hrs in presence of 0.2 mM L-histidine. It is filed as functional, organism-based.
The test system of data set [16] is Staphylococcus aureus. Nature of the data set: Antibacterial activity against methicillin-resistant Staphylococcus aureus Mu50 assessed as growth inhibition at 1 mg/ml after 16 to 20 hrs in presence of 0.2 mM L-histidine. Type of data set: functional, organism-based. The method, boiled down: (§5)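 Discs carrying 10 µl of a 1 mg/ml solution were placed on evenly inoculated minimal medium agar containing 0.2 mM L-histidine, then incubated 16–20 h at 37 °C. Inhibition zones were scored by eye as strong, weak, partial or none.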

In data set [17] the test system is Escherichia coli. In words: Antibacterial activity against Escherichia coli 1655 assessed as growth inhibition at 1 mg/ml after 16 to 20 hrs in presence of 0.2 mM L-histidine. It is filed as functional, organism-based.
In data set [18] the test system is Staphylococcus aureus. In words: Antibacterial activity against methicillin-resistant Staphylococcus aureus USA300 assessed as growth inhibition at 1 mg/ml after 16 to 20 hrs. It is filed as functional, organism-based. The method, boiled down: (§6)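 Disc diffusion assay. Filter discs carrying 10 µl of a 1 mg/ml solution were placed on evenly inoculated LB or minimal medium agar plates, then incubated 16–20 h at 37 °C. Growth inhibition was scored by eye on a graded scale (strong, weak, partial, none).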

The test system of data set [19] is Escherichia coli. In words: Antibacterial activity against Escherichia coli 1655 assessed as growth inhibition at 1 mg/ml after 16 to 20 hrs. It is filed as functional, organism-based.
Data set [20] relates to Staphylococcus aureus. In words: Antibacterial activity against methicillin-resistant Staphylococcus aureus Mu50 assessed as growth inhibition at 1 mg/ml after 16 to 20 hrs. It is filed as functional, organism-based. The method, boiled down:
as §6

Data set [21] deals with Staphylococcus aureus. In words: Antibacterial activity against methicillin-resistant Staphylococcus aureus USA300 assessed as growth inhibition at 1 mg/ml after 16 to 20 hrs in presence of 0.2 mM L-histidine. It is filed as functional, organism-based. An outline of the steps: as §5

Regarding `Cc1ncc(CO)c(CNc2ccc(Oc3ccccc3)cc2)c1O`, the outcome in data set [1], in data set [3], in [4], in data set [5] and in [6] was Active. In [2], the Activity result is reported as “Toxic”.
As to `CN(C)c1ccc(/C=N/Nc2ccc(S(=O)(=O)O)cc2)cc1`, the outcome in data set [1], in [7], in data set [4] and in data set [6] was inactive.
In the case of `Cc1c(OCC(=O)O)ccc2c(-c3ccccc3)cc(=O)oc12`, the result in [1], in data set [7], in data set [3], in data set [4], in [5] and in data set [6] was Active. Besides, the Activity entry in data set [2] and in data set [8] was “Non-toxic” throughout.
Take `O=C(O)c1cccc(NC(=O)[C@H]2CCCC[C@@H]2C(=O)O)c1`: the result in data set [1], in data set [7], in [4] and in data set [6] was inactive. Further, the result in [3] was Active.
`Cc1oc(C(=O)O)cc1COc1ccc2c3c(c(=O)oc2c1C)CCC3`: the outcome in [1], in data set [7], in data set [3] and in data set [5] was inactive. Moreover, the outcome in data set [4] and in [6] was Active.
On to `C[C@@H](NC[C@@H](O)Cn1c2ccccc2c2ccccc21)C(=O)O`, for which the outcome in data set [1], in data set [7], in [3], in data set [4], in [5] and in data set [6] was inactive.
For the molecule `CCc1cc(=O)oc2c3c(c(C)c(OCC(=O)O)c12)OC(C)(C)C=C3`, the outcome in [9], in data set [11], in [7] and in data set [4] was inactive. Besides, the outcome in data set [10], in data set [12], in [3], in data set [5] and in [6] was Active.
Regarding `CSCC[C@@H](NCC[C@H](O)c1ccccc1)C(=O)O`, the outcome in data set [1], in [7], in data set [4], in [5] and in data set [6] was inactive. In [3], the outcome was Active.
In the case of `CC(=O)C1C(O)C(=O)N(c2ccc(C(=O)O)cc2)[C@H]1c1ccccc1` (stereo partly specified), the result in data set [9], in [10], in data set [11] and in data set [12] was inactive. The outcome in [1], in data set [7], in [3], in [4], in data set [5] and in data set [6] was Active.
For `CC1(C)S[C@@H]2[C@H](NC(=O)[C@H](N)c3ccccc3)C(=O)N2[C@H]1C(=O)O` [AMPICILLIN], the result in data set [13], in [14], in data set [16], in [18], in data set [19] and in [20] was Active. Moreover, the result in [21] was Active. In addition, the outcome in data set [15] and in [17] was inactive. For the same molecule, the Activity result in data set [2] is recorded as “Non-toxic”.
On to `O=C1Nc2ccc(Cl)cc2C(c2cccc(O)c2)=N[C@H]1O`, for which the result in [1], in [3], in data set [5] and in data set [6] was Active.
Turning to `O=C(O)CCCNC[C@@H](O)Cn1c2ccccc2c2ccccc21`, the outcome in [9], in data set [10], in data set [12] and in [3] was inactive. For the same molecule, the outcome in [11], in data set [1], in [4] and in data set [6] was Active. Also, the Activity result in data set [2] is “Non-toxic”.
With `O=C(O)c1ccc([C@H](O)[C@@H](O)c2ccccc2)cc1`, the result in data set [1], in data set [4], in data set [5] and in [6] was Active. Moreover, in [2], the Activity entry is “Toxic”. For the same molecule, the result in data set [3] was inactive.
As for `O=C(O)C[C@H](NCc1ccco1)C(=O)Cc1ccc(Cl)cc1`, the result in data set [1], in data set [7], in data set [4], in [5] and in [6] was inactive.
Consider `CCCCc1cc(=O)oc2c(C)c(O[C@H](C)C(=O)O)ccc12`, for which the result in data set [9], in data set [10], in data set [11], in data set [12], in [3] and in [4] was Active. Further, the result in data set [6] was Active. Also, the result in data set [1] was inactive.
On to `CC(=O)C1=C(O)C(=O)N(CCC(=O)O)[C@@H]1c1ccc(C(C)C)cc1`, for which the result in data set [9], in [10], in data set [11], in data set [12], in data set [7] and in data set [3] was Active. For the same molecule, the outcome in [5] and in data set [6] was Active. In addition, the outcome in data set [1] and in data set [4] was inactive.
With `CCN(CCc1ccccc1)C(=O)CSc1ncccc1C(=O)O`, the outcome in data set [9] and in data set [11] was inactive. Also, the outcome in [10], in data set [12] and in data set [5] was Active.
As to `O=C(O)C[C@H](c1ccncc1)c1c[nH]c2ccccc12`, the outcome in [9], in data set [10], in data set [11], in data set [12], in [7] and in data set [3] was Active. Moreover, the result in data set [4] and in data set [6] was Active. For the same molecule, the result in data set [1] was inactive.
